Test results published in ChEMBL document CHEMBL1154557, “Induction of choline acetyltransferase activity in cholinergic neurons by stolonidiol: structure-activity relationship” (J Nat Prod, 2000).
Activity calls are given as the source filed them. No cut-off for these calls is given here.

Key:
[1] = biological target: T1, Choline O-acetyltransferase (Rattus norvegicus) (UniProt P32738); experiment: Induction of ChAT activity in rat forebrain cells at 0.1 ug/mL relative to control; assay type: cell-based
T1 sequence (whole entry): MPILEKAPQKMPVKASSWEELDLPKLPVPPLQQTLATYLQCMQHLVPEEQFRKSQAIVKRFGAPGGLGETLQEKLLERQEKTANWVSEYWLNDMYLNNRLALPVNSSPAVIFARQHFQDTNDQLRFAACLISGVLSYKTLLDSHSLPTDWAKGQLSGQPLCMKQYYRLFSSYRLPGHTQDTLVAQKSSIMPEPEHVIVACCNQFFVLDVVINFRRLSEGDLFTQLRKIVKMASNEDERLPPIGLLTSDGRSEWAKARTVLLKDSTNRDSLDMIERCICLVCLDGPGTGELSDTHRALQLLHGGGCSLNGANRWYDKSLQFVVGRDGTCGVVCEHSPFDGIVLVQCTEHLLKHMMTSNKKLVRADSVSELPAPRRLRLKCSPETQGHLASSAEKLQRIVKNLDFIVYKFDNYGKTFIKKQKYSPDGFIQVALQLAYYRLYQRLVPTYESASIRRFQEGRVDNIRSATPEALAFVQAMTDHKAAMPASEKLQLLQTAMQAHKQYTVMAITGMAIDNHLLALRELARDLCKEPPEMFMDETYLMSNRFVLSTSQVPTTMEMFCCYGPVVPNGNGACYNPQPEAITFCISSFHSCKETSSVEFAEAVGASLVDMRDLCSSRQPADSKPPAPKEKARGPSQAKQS
Procedure, shortened: (§1)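 Basal forebrain from E17–19 rat embryos, papain-dissociated, plated at 1 × 10^6 cells/well in DMEM/F12 with 5% FBS and 5% horse serum. After 7 days of preculture, cells were exposed for 3 days. Lysate (1% Triton X-100, pH 6.8 Tris) was incubated with 25 µM [14C]acetyl-CoA and 8 mM choline with eserine for 1 h at 37 °C. Extracted [14C]ACh was counted. Results are % of control, n = 3.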

[2] = biological target: T1, Choline O-acetyltransferase (Rattus norvegicus); experiment: Induction of ChAT activity in rat forebrain cells at 1 ug/mL relative to control; assay type: cell-based; procedure, shortened: as §1
[3] = biological target: T1, Choline O-acetyltransferase (Rattus norvegicus); experiment: Induction of ChAT activity in rat forebrain cultured cells at 0.01 ug/mL after 3 days relative to control; assay type: cell-based; procedure, shortened: as §1
Rattus norvegicus [4] = organism: Rattus norvegicus; experiment: Induction of ChAT mRNA expression in rat forebrain cells at 0.1 ug/mL after 6 hrs by RT-PCR method; assay type: functional, cell-based
Procedure, shortened: (§2)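 Cultured rat embryo basal forebrain cells were exposed for 6 h. ChAT mRNA was assessed by RT-PCR, and ethidium bromide-stained products were quantified by optical scanning as relative intensities.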

[5] = biological target: T2, Choline O-acetyltransferase (Mus musculus) (UniProt Q03059); experiment: Induction of ChAT activity in mouse SN49 cultured cells at 0.1 ug/mL after 3 days relative to control; assay type: cell-based
T2 sequence (whole entry): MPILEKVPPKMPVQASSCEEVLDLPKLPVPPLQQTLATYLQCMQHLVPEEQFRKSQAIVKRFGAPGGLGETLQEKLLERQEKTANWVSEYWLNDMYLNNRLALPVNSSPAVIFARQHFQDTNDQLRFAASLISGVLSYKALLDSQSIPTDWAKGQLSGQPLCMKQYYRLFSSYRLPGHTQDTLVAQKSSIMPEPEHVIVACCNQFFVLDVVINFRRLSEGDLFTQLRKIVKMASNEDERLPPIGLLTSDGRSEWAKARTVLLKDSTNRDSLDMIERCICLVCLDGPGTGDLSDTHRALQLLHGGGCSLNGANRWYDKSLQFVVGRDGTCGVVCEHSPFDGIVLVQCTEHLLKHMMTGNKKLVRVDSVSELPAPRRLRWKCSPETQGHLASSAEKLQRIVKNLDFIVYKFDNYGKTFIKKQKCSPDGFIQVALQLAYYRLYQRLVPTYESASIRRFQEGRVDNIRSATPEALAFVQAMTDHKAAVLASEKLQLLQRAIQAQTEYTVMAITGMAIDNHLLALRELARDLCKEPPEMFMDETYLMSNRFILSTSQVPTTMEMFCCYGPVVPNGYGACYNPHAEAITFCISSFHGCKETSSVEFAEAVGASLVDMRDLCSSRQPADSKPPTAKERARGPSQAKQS
Procedure, shortened: (§3)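 Mouse septal SN49 hybrid cells were grown in DMEM with 10% FBS and plated at 2 × 10^5 cells/well. After 24 h at 37 °C, compound was added for a further 48 h. ChAT was measured in Triton lysates as [14C]acetylcholine formed from 25 µM [14C]acetyl-CoA and 8 mM choline chloride (0.1 mM eserine, 37 °C, 1 h) by scintillation counting. Results are % of control, n = 3, with Dunnett test.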

[6] = biological target: T2, Choline O-acetyltransferase (Mus musculus); experiment: Induction of ChAT activity in mouse SN49 cultured cells at 1 ug/mL after 3 days relative to control; assay type: cell-based; procedure, shortened: as §3
[7] = biological target: T2, Choline O-acetyltransferase (Mus musculus); experiment: Induction of ChAT activity in mouse SN49 cultured cells at 10 ug/mL after 3 days relative to control; assay type: cell-based; procedure, shortened: as §3
[8] = biological target: T1, Choline O-acetyltransferase (Rattus norvegicus); experiment: Induction of ChAT activity in rat forebrain cultured cells at 10 ug/mL after 3 days relative to control; assay type: cell-based; procedure, shortened: as §1
[9] = biological target: T1, Choline O-acetyltransferase (Rattus norvegicus); experiment: Induction of ChAT activity in rat forebrain cultured cells at 0.1 ug/mL after 3 days relative to control; assay type: cell-based; procedure, shortened: as §1
Rattus norvegicus [10] = organism: Rattus norvegicus; experiment: Induction of ChAT mRNA expression in rat forebrain cells at 1 ug/mL after 6 hrs by RT-PCR method; assay type: functional, cell-based; procedure, shortened: as §2
[11] = biological target: T2, Choline O-acetyltransferase (Mus musculus); experiment: Induction of ChAT activity in mouse SN49 cultured cells at 0.01 ug/mL after 3 days relative to control; assay type: cell-based; procedure, shortened: as §3
[12] = biological target: T1, Choline O-acetyltransferase (Rattus norvegicus); experiment: Induction of ChAT activity in rat forebrain cultured cells at 1 ug/mL after 3 days relative to control; assay type: cell-based; procedure, shortened: as §1
[13] = Cytotoxicity against rat forebrain cells at 10 ug/mL; assay type: cell-based
[14] = Cytotoxicity against rat basal forebrain cells at 10 ug/mL

Structure (SMILES)	Activity [1]	Activity [2]	other results
C=C1CC[C@@H]2O[C@]2(COC(=O)CCCCCCCCCCC)C[C@H]2O[C@@]23[C@H](C(C)(C)O)CC[C@@]3(C)CC1	108%	143%	
C=C1CC[C@@H]2O[C@]2(COC(=O)c2ccccc2)C[C@H]2O[C@@]23[C@H](C(C)(C)O)CC[C@@]3(C)CC1	116%	173%	
C=C1CC[C@@H](Cl)[C@@](O)(COC(=O)c2ccc(Br)cc2)C[C@H]2O[C@@]23[C@H](C(C)(C)O)CC[C@@]3(C)CC1	96.7%	95.3%	
C=C1CC/C=C(/CO)C/C=C2\[C@H](C(C)(C)O)CC[C@@]2(C)CC1	109%	122%	
C=C1CC[C@@H]2O[C@]2(COC(=O)CCCCCCCCCCCCC)C[C@H]2O[C@@]23[C@H](C(C)(C)O)CC[C@@]3(C)CC1	97.6%	174%	
C=C1CC[C@@H](OC)[C@@](O)(CO)C[C@H]2O[C@@]23[C@H](C(C)(C)O)CC[C@@]3(C)CC1	89.2%	92.3%	
COC1(OC)CC[C@@H]2O[C@]2(CO)C[C@H]2O[C@@]23[C@H](C(C)(C)O)CC[C@@]3(C)CC1	109%	104%	

Continued, in another order:

Activity [1]	Activity [2]	Structure (SMILES)	other results
118%	179%	C=C1CC[C@@H]2O[C@]2(COC(=O)CCC)C[C@H]2O[C@@]23[C@H](C(C)(C)O)CC[C@@]3(C)CC1	
89.2%	210%	C=C1CC[C@@H]2O[C@]2(COC(C)=O)C[C@H]2O[C@@]23[C@H](C(C)(C)O)CC[C@@]3(C)CC1	
127%	231%	C=C1CC[C@@H]2O[C@]2(CO)C[C@H]2O[C@@]23[C@H](C(C)(C)O)CC[C@@]3(C)CC1 [STOLONIDIOL]	Activity [3]: 130%; Activity (Rattus norvegicus [4]): Active; Activity [5]: 142%; Activity [6]: 145%; Activity [7]: 92.7%; Activity [8]: 38.2%; Activity [9]: 178%; Activity (Rattus norvegicus [10]): Active; Activity [11]: 146%; Activity [12]: 139%; Activity [13]: Toxic; Activity [14]: Toxic
139%	164%	C=C1CC[C@@H]2O[C@]2(COC(=O)CCCCC)C[C@H]2O[C@@]23[C@H](C(C)(C)O)CC[C@@]3(C)CC1	
11.5%	161%	C=C1CC[C@@H]2O[C@]2(COC(C)=O)C[C@H]2O[C@@]23[C@H](C(C)(C)O)CC[C@@]3(C)[C@H](OC(C)=O)C1	
